In brackets after ≈: the same amount, converted by molar mass. A value given as a limit tells only on which side of the number the result lay.

The source of these data is ChEMBL document CHEMBL4477213, “Discovery and Optimization of Quinazolinone-pyrrolopyrrolones as Potent and Orally Bioavailable Pan-Pim Kinase Inhibitors” (J Med Chem, 2016).

In data set [1] the target is Serine/threonine-protein kinase pim-2 (Homo sapiens, UniProt Q9P1W9). The data set can be described thus: Inhibition of full length recombinant Pim-2 (unknown origin) assessed as reduction in phosphorylation of biotinylated-BAD peptide at Serine 112 residue preincubated for 30 mins followed by substrate addition for 1 hr by HTRF assay.
Data set [2] is filed under the species Homo sapiens. The data set can be described thus: Ratio of IC50 for pan Pim in human KMS-12-BM cells to IC50 for full length recombinant Pim-2 (unknown origin). Format: cell-based. An outline of the steps:
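Enzyme step: full-length recombinant human Pim-2 phosphorylating a BAD peptide at Ser112. The shift is the ratio of the cellular potency to the enzymatic potency.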

The target in data set [3] is Serine/threonine-protein kinase pim-1 (Homo sapiens, UniProt P11309).
For data set [4], the target named is Serine/threonine-protein kinase PIM (Homo sapiens, UniProt P11309+Q9P1W9+Q86V86). Particulars: kms-12-bm.
Data set [5] can be described thus: Aqueous solubility of the compound in FaSIF at pH 6.8 after 1 hr by LC/MS analysis.
Data set [6] can be described thus: Intrinsic clearance in rat liver microsomes at 1 uM after 30 mins in presence of NADPH. It counts as ADME, Microsome. Particulars: read-out: CLH. A general note: Liver microsomes are vesicles of endoplasmic reticulum, rich in cytochrome P450 enzymes.
Data set [7] in a line: Intrinsic clearance in human liver microsomes at 1 uM after 30 mins in presence of NADPH. It counts as ADME, Microsome. Conditions: read-out: CLH.
The nature of data set [8]: Clearance in rat at 2 mg/kg, iv. Format: ADME, organism-based. Conditions: in vivo.
Data set [9] can be described thus: Volume of distribution at steady state in rat at 2 mg/kg, iv or 5 mg/kg, po. Format: ADME, organism-based. Particulars: in vivo, read-out: Vdss.
Data set [10] can be described thus: Half life in rat at 2 mg/kg, iv or 5 mg/kg, po. It counts as ADME, organism-based. Particulars: in vivo.
The nature of data set [11]: Oral bioavailability in rat at 5 mg/kg. It counts as ADME, organism-based. Particulars: in vivo.
A short description of data set [12]: Aqueous solubility of the compound in PBS at pH 7.4 after 1 hr by LC/MS analysis. It counts as physicochemical. The essentials: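 The compound was dried down from DMSO and taken up in 1x PBS (pH 7.4) or FaSIF (pH 6.8). Samples were shaken 1 h, equilibrated at RT for 72 h, then centrifuged.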
The nature of data set [13]: Intrinsic clearance in dog liver microsomes at 1 uM after 30 mins in presence of NADPH. Format: ADME, Canis lupus familiaris, Microsome. Conditions: read-out: CLH. The essentials:
(§1)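 Parent compound at 1 µM was incubated with liver microsomes (rat or dog, 0.25 mg/mL) in 66.7 mM potassium phosphate, pH 7.4, with 1 mM NADPH at 37 °C for 30 min.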

Data set [14] can be described thus: Clearance in dog at 0.3 mg/kg, iv. Format: ADME, organism-based, Canis lupus familiaris. Particulars: in vivo.
Data set [15] can be described thus: Volume of distribution at steady state in dog at 0.3 mg/kg, iv. Format: ADME, organism-based, Canis lupus familiaris. Particulars: in vivo; for Vd: read-out: Vdss.
Data set [16] is described as follows: Half life in dog at 0.3 mg/kg, iv. It counts as ADME, organism-based, Canis lupus familiaris. Conditions: in vivo.
Data set [17] is described as follows: Drug metabolism in dog hepatocytes assessed as hydroxylation on the quinoxaline bicycle. It counts as ADME, cell-based, Canis lupus familiaris, Hepatocyte.
Data set [18] in a line: Fraction unbound in rat plasma at 5 uM by rapid equilibrium dialysis. It counts as ADME, cell-free. For orientation: Equilibrium dialysis compares concentrations on both sides of a semipermeable membrane.
The nature of data set [19]: Fraction unbound in dog plasma by rapid equilibrium dialysis. It counts as ADME, cell-free, Canis lupus familiaris.
A short description of data set [20]: Unbound clearance in iv dosed dog. Format: ADME, organism-based, Canis lupus familiaris. Particulars: in vivo. The essentials: (§2)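 Unbound plasma fraction (fu) measured by rapid equilibrium dialysis in rat or dog plasma; unbound clearance CLu calculated from IV clearance and fu.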
The nature of data set [21]: Intrinsic clearance in rat hepatocytes assessed per 10^6 cells. Particulars: read-out: CLH. It counts as ADME, cell-based, Hepatocyte.
The nature of data set [22]: Intrinsic clearance in dog hepatocytes assessed per 10^6 cells. Particulars: read-out: CLH. It counts as ADME, cell-based, Canis lupus familiaris, Hepatocyte.
Data set [23] is described as follows: Unbound clearance in iv dosed rat. Conditions: in vivo. It counts as ADME, organism-based. An outline of the steps:
as §2

The subject of data set [24] is KMS-12-BM. The experiment in a line: Antitumor activity against human KMS-12-BM cells xenografted in SCID-bg mouse assessed as tumor growth inhibition at 50 mg/kg, po qd measured twice per week. It counts as functional. Particulars: read-out: TGI.
A short description of data set [25]: Drug metabolism in rat liver microsomes assessed as hydroxylation of t-butyl group measured as 2-(6-fluoro-3-(1-hydroxy-2-methylpropan-2-ylamino)-2-methylquinoxalin-5-yl)-6,7-dihydro-1H-pyrrolo[3,2-c]pyridin-4(5H)-one formation. Format: ADME, Microsome.
Data set [26] is described as follows: Drug metabolism in dog liver microsomes assessed as dehydrogenation of 6,7-dihydro-1H-pyrrolo[3,2-c]pyridin-4(5H)-one measured as 2-(3-(tert-butylamino)-6-fluoro-2-methylquinoxalin-5-yl)-1H-pyrrolo[3,2-c]pyridin-4(5H)-one formation. It counts as ADME, Canis lupus familiaris, Microsome.
A short description of data set [27]: Drug level in dog liver microsomes treated with 2-(3-(tert-butylamino)-6-fluoro-2-methylquinoxalin-5-yl)-6,7-dihydro-1H-pyrrolo[3,2-c]pyridin-4(5H)-one. Format: ADME, Canis lupus familiaris, Microsome. The essentials:
as §1

Data set [28] is described as follows: Apparent permeability in pig LLC-PK1 cells. Format: ADME, cell-based, Sus scrofa.
Data set [29] in a line: Drug level in rat liver microsomes treated with 2-(3-(tert-butylamino)-6-fluoro-2-methylquinoxalin-5-yl)-6,7-dihydro-1H-pyrrolo[3,2-c]pyridin-4(5H)-one. Format: ADME, Microsome. An outline of the steps: as §1

Chain of Serine/threonine-protein kinase pim-2 (Q9P1W9 whole entry): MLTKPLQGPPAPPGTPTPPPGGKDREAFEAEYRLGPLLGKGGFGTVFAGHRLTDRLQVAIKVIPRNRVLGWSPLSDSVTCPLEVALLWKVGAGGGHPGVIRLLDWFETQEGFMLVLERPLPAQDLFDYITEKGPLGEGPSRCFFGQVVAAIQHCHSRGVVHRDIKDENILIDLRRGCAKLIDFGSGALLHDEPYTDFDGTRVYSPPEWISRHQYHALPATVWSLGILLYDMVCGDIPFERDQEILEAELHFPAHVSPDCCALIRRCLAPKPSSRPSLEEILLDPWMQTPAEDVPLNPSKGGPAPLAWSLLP
Chain of Serine/threonine-protein kinase pim-1 (P11309 whole entry): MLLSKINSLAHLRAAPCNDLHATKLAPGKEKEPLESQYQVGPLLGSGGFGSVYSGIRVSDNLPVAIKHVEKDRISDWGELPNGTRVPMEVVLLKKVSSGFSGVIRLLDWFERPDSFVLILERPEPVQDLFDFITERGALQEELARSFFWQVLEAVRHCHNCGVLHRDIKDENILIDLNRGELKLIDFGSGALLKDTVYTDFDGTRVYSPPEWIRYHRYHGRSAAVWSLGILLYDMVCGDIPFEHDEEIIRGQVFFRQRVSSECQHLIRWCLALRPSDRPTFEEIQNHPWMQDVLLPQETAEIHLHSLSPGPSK

Regarding `C[C@H]1NC(=O)c2cc(-c3cccc4c(=O)n(C)c(CC(C)(C)C)nc34)[nH]c21`, the IC50 (in general, the concentration that gives 50% inhibition) in [1] was determined as 4.9 nM; in data set [3] it was 7.3 nM; in data set [4], 5960 nM. Besides, the Ratio IC50 in data set [2] is above 1000. Moreover, the solubility – broadly, how much of the substance goes into solution per volume – at 1 h in data set [5] amounted to 9 µM (≈ 3.28 µg/mL).
For `Cc1nc2cccc(-c3cc4c([nH]3)[C@@H](C)NC4=O)c2nc1NC(C)(C)C`, the microsomal CLint at 1 µM in [6] turned out to be 50 µL/min/mg; in data set [7], 37 µL/min/mg; in data set [13] it was 88 µL/min/mg. In addition, the clearance (commonly the volume of plasma or blood freed of the substance per unit of time) was 8.33 mL/min/kg in data set [8] and 26.7 mL/min/kg in data set [14]. For the same compound, the Vd in [9] came to 1.3 L/kg; in data set [15] it was 1.7 L/kg. The half-life (commonly how long it takes for the measured level to halve) was 3 h in [10] and 0.6 h in data set [16]. In addition, the bioavailability (as a rule, dose-corrected exposure relative to a reference, in per cent) in data set [11] stood at 62%. Further, the values for the solubility at 1 h in data set [12] and in [5] were 99 µM (≈ 34.6 µg/mL) and 245 µM (≈ 85.6 µg/mL), respectively. In data set [17], the Drug metabolism entry was “Metabolite_Detected”.
Consider `Cc1nc2ccc(F)c(-c3cc4c([nH]3)CCNC4=O)c2nc1NC(C)(C)C`, for which the IC50 in data set [1] was 0.3 nM; in data set [3] it was 0.3 nM; in data set [4], 23 nM. The microsomal CLint at 1 µM in [6] came to 189 µL/min/mg; in data set [7], 66 µL/min/mg; in data set [13], 203 µL/min/mg. Moreover, the clearance in [8] is 6.67 mL/min/kg. Further, the Vd in data set [9] came out at 1 L/kg. Also, in [10], the half-life is 3.5 h. Moreover, the bioavailability in [11] stood at 37%. The compound further gave a CL in data set [14] of 56.7 mL/min/kg. The Vdss – broadly, the apparent volume that relates the amount in the body to the concentration in plasma or blood – in [15] stood at 8.7 L/kg. For the same compound, in data set [16], the t1/2 came out at 0.6 h. Besides, in data set [18], the fraction unbound – broadly, the share of the substance not bound to proteins or other matrix – at 5 µM stood at 0.017. The fraction unbound in data set [19] is 0.06. Also, the CL free came out at 943 mL/min/kg in data set [20] and 392 mL/min/kg in [23]. Also, the hepatocyte CLint stood at 39 µL/min/1e6 cells in [21] and 32 µL/min/1e6 cells in [22]. Besides, the inhibition in vivo at 50 mg/kg in [24] came to 78%. The Drug metabolism result in [25] and in data set [26] was “Metabolite_Detected” in each case.
For `C[C@H]1NC(=O)c2cc(-c3cccc4c(=O)n(C)c(NC(C)(C)CO)nc34)[nH]c21`, the IC50 was 0.9 nM in [1], 0.7 nM in data set [3] and 127 nM in data set [4]. Besides, the solubility at 1 h came out at 101 µM (≈ 38.5 µg/mL) in [12] and 134 µM (≈ 51.1 µg/mL) in data set [5].
Turning to `Cc1nc2ccc(F)c(-c3cc4c(=O)[nH]ccc4[nH]3)c2nc1NC(C)(C)C`, the IC50 in [1] was found to be 0.1 nM; in [3], 0.2 nM; in data set [4], 148 nM. The Drug metabolism result in data set [27] is “Metabolite_Detected”.
In the case of `C[C@H]1NC(=O)c2cc(-c3cccc4c(=O)n(C)c(NC5(C)CC5)nc34)[nH]c21`, in [9], the Vd was 1.9 L/kg. The compound also gave a bioavailability in data set [11] of 5%. The solubility at 1 h in data set [12] was found to be 56 µM (≈ 20.4 µg/mL); in [5], 344 µM (≈ 125 µg/mL). Also, in [28], the Papp (as a rule, a coefficient for how fast a substance crosses the barrier) is 29 ×10⁻⁶ cm/s.
Regarding `Cc1nc2ccc(F)c(-c3cc4c([nH]3)CCNC4=O)c2nc1NC(C)(C)CO`, the results for the IC50 in data set [1], in data set [3] and in [4] were 0.3 nM, 0.9 nM and 143 nM, respectively. Further, the Drug metabolism result in data set [29] was “Metabolite_Detected”.
For `C[C@H]1NC(=O)c2cc(-c3cccc4c(=O)n(C)c(N(C)C(C)(C)C)nc34)[nH]c21`, the IC50 in [1] came out at 1 nM; in [3], 1.5 nM; in data set [4], 167 nM. Besides, the results for the solubility at 1 h in data set [12] and in [5] were 61 µM (≈ 23.1 µg/mL) and 122 µM (≈ 46.3 µg/mL), respectively.
As to `C[C@H]1NC(=O)c2cc(-c3c(F)ccc4c(=O)n(C)c(NC(C)(C)C)nc34)[nH]c21`, the results for the microsomal CLint at 1 µM in data set [6] and in data set [7] were 16 µL/min/mg and below 14 µL/min/mg, respectively. Besides, the clearance in data set [8] is 6.67 mL/min/kg. Further, the Vd in [9] worked out at 1.4 L/kg. Moreover, in [10], the half-life was 4.3 h. Besides, the bioavailability in [11] was determined as 10%. The solubility at 1 h in data set [12] came out at 14 µM (≈ 5.37 µg/mL); in [5], 23 µM (≈ 8.82 µg/mL). The Papp in data set [28] is 16 ×10⁻⁶ cm/s. Besides, the fraction unbound at 5 µM in data set [18] turned out to be 0.062.
Turning to `C[C@H]1NC(=O)c2cc(-c3cccc4c(=O)n(C)c(N5CCCC5(C)C)nc34)[nH]c21`, the IC50 turned out to be 0.6 nM in data set [1], 0.9 nM in data set [3] and 88 nM in data set [4]. Besides, the solubility at 1 h in [12] turned out to be 20 µM (≈ 7.83 µg/mL); in data set [5] it was 35 µM (≈ 13.7 µg/mL).
Take `Cc1nc2ccc(F)c(-c3cc4c([nH]3)[C@@H](C)NC4=O)c2nc1NC(C)(C)C`: the microsomal CLint at 1 µM in data set [6] came to 52 µL/min/mg; in [7], 35 µL/min/mg; in [13] it was 105 µL/min/mg. Further, the clearance in [8] was 8.33 mL/min/kg; in data set [14], 25 mL/min/kg. The Vd was 1.6 L/kg in [9] and 1.7 L/kg in data set [15]. Also, the half-life in data set [10] was 2.9 h; in data set [16] it was 1.1 h. In [11], this compound came in with a bioavailability of 54%.
With `Cc1nc2cccc(-c3cc4c([nH]3)[C@@H](CCN)NC4=O)c2nc1NC(C)(C)C`, the IC50 amounted to 0.3 nM in [1], 0.6 nM in data set [3] and 22 nM in [4]. Moreover, the microsomal CLint at 1 µM in data set [6] and in data set [7] was below 14 µL/min/mg throughout. This compound also showed a clearance in data set [8] of 23.3 mL/min/kg. The Vd in [9] was found to be 21.2 L/kg. Further, in data set [10], the half-life was 17.5 h. In data set [11], this compound showed a bioavailability below 1%.
